In brackets after ≈: the same amount, converted by molar mass.
What follows are compounds tested on Mycobacterium tuberculosis (assay: Antitubercular activity against Mycobacterium bovis BCG after 7 days by alamar blue assay). Conditions: variant bovis BCG, 168 h.
Assay type: functional
Outline: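 Frozen BCG stock thawed, lightly sonicated, diluted in Dubos broth/OADC to 4 × 10^4 bacteria/well; compounds at varied concentrations in PBS/2.5-5% DMSO, 37 °C for 7 days, then Alamar Blue 24 h. Ethambutol control; triplicate.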

Compound	MIC [µg/mL]
Cc1ccc(S(=O)(=O)C2=C(S(=O)(=O)c3ccc(C)cc3)C(=O)c3ncccc3C2=O)cc1	6.3 (≈ 13.5 µM)
O=C1C(Cl)=C(NCCBr)C(=O)c2ncccc21	6.3 (≈ 20 µM)
O=C1C(NCCCl)=C(Cl)C(=O)c2ncccc21	6.3 (≈ 23.2 µM)
O=C1C(Cl)=C(NCCCl)C(=O)c2ncccc21	12.5 (≈ 46.1 µM)
Cc1ccc2c(n1)C(=O)C(Cl)=C(NCCBr)C2=O	12.5 (≈ 37.9 µM)
Cc1ccc2c(n1)C(=O)C(NCCBr)=C(Cl)C2=O	12.5 (≈ 37.9 µM)
CNC1=C(SC)C(=O)c2cccnc2C1=O	> 50
CNC1=C(Sc2ccccc2)C(=O)c2ncccc2C1=O	12.5 (≈ 42.2 µM)
CNC1=C(Sc2ccccc2)C(=O)c2cccnc2C1=O	12.5 (≈ 42.2 µM)
CNC1=C([S+](C)[O-])C(=O)c2ncccc2C1=O (stereo unspecified)	25 (≈ 99.9 µM)
Cc1ccc2c(n1)C(=O)C(Cl)=C(Cl)C2=O	6.3 (≈ 26 µM)
O=C1c2cccnc2C(=O)C2SCCNC12 (stereo unspecified)	6.3 (≈ 26.9 µM)
O=C1C2=C(NCCS2)C(=O)c2ncccc21	6.3 (≈ 27.1 µM)
C[S+]([O-])C1=C(N)C(=O)c2cccnc2C1=O (stereo unspecified)	1.56 (≈ 6.6 µM)
CNC1=C(Cl)C(=O)c2cccnc2C1=O	12.5 (≈ 56.1 µM)
CSC1=C(N)C(=O)c2cccnc2C1=O	6.3 (≈ 28.6 µM)
CNC1=C(SC)C(=O)c2ncccc2C1=O	12.5 (≈ 53.4 µM)
CSC1=C(SC)C(=O)c2ncccc2C1=O	6.3 (≈ 25.1 µM)
O=C1C(NCCBr)=C(Cl)C(=O)c2ncccc21	3.13 (≈ 9.92 µM)
O=C1C(NC(c2ccccc2)c2ccccc2)=C(Cl)C(=O)c2ncccc21	6.3 (≈ 16.8 µM)
CNC1=C(Cl)C(=O)c2ncccc2C1=O	12.5 (≈ 56.1 µM)
CNC1=C([S+](C)[O-])C(=O)c2cccnc2C1=O (stereo unspecified)	> 50
CS(=O)(=O)C1=C(N)C(=O)c2cccnc2C1=O	25 (≈ 99.1 µM)
Cc1ccc(S(=O)(=O)C2=C(Cl)C(=O)c3ncccc3C2=O)cc1	> 50
O=C1C(Sc2ccccc2)=C(Sc2ccccc2)C(=O)c2ncccc21	> 50
Oc1c(Sc2ccccc2)c(Sc2ccccc2)c(O)c2ncccc12	25 (≈ 66.2 µM)

Source: ChEMBL document CHEMBL1157933, “The anti-cancer, anti-inflammatory and tuberculostatic activities of a series of 6,7-substituted-5,8-quinolinequinones” (Bioorg Med Chem, 2010)
